Laboratory results: ChEMBL document CHEMBL5550111, “Design, synthesis and biological evaluation of aryloxy thiophosphoramidate triesters of anticancer nucleoside analogues” (Bioorg Med Chem, 2024)

What was measured:
OVCAR-3 [1] = assay: Cytotoxicity against human OVCAR-3 cells assessed as maximum inhibition of cell viability upto 198 uM incubated for 72 hrs by MTS assay relative to control; format: functional; settings: up to 198 µM
Procedure, shortened: (§1)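 Cells seeded at 0.5 to 100 × 10^3 per well the day before drug addition, then exposed to compound for 72 h. MTS added afterwards, with a further 4 h at 37 °C, and absorbance read. Tested in duplicate at 9 serial 3.16-fold dilutions, top concentration 198 μM. MI% is the maximum inhibition of viability across the tested range.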

COLO 205 [2] = assay: Cytotoxicity against human COLO 205 cells assessed as maximum inhibition of cell viability upto 198 uM incubated for 72 hrs by MTS assay relative to control; format: functional; settings: up to 198 µM; procedure, shortened: as §1
NCI-H1975 [3] = assay: Cytotoxicity against human NCI-H1975 cells assessed as inhibition of cell viability incubated for 72 hrs by MTS assay; format: functional, cell-based; settings: NCI-H1975, 72 h
Procedure, shortened: (§2)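 Cells seeded at 0.5 to 100 × 10^3 per well the day before treatment, then exposed for 72 h to 9 serial concentrations (3.16-fold dilutions, top 198 μM), in duplicate. MTS added for a final 4 h at 37 °C and absorbance read. IC50 is the concentration giving 50% loss of viability. MI% is the maximum inhibition over the tested range.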

HepG2 [4] = assay: Cytotoxicity against human HepG2 cells assessed as inhibition of cell viability incubated for 72 hrs by MTS assay; format: functional, cell-based; settings: HepG2, 72 h; procedure, shortened: as §2
SK-MES-1 [5] = assay: Cytotoxicity against human SK-MES-1 cells assessed as maximum inhibition of cell viability upto 198 uM incubated for 72 hrs by MTS assay relative to control; format: functional; settings: up to 198 µM; procedure, shortened: as §1
RT112/84 [6] = assay: Cytotoxicity against human RT112/84 cells assessed as maximum inhibition of cell viability upto 198 uM incubated for 72 hrs by MTS assay relative to control; format: functional; settings: up to 198 µM; procedure, shortened: as §1
OVCAR-3 [7] = assay: Cytotoxicity against human OVCAR-3 cells assessed as inhibition of cell viability incubated for 72 hrs by MTS assay; format: functional, cell-based; settings: OVCAR-3, 72 h; procedure, shortened: as §2
SK-MES-1 [8] = assay: Cytotoxicity against human SK-MES-1 cells assessed as inhibition of cell viability incubated for 72 hrs by MTS assay; format: functional, cell-based; settings: SK-MES-1, 72 h; procedure, shortened: as §2
HepG2 [9] = assay: Cytotoxicity against human HepG2 cells assessed as maximum inhibition of cell viability upto 198 uM incubated for 72 hrs by MTS assay relative to control; format: functional; settings: up to 198 µM; procedure, shortened: as §1
NCI-H1975 [10] = assay: Cytotoxicity against human NCI-H1975 cells assessed as maximum inhibition of cell viability upto 198 uM incubated for 72 hrs by MTS assay relative to control; format: functional; settings: up to 198 µM; procedure, shortened: as §1
RPMI-8226 [11] = assay: Cytotoxicity against human RPMI-8226 cells assessed as maximum inhibition of cell viability upto 198 uM incubated for 72 hrs by MTS assay relative to control; format: functional; settings: up to 198 µM; procedure, shortened: as §1
HT-29 [12] = assay: Cytotoxicity against human HT-29 cells assessed as maximum inhibition of cell viability upto 198 uM incubated for 72 hrs by MTS assay relative to control; format: functional; settings: up to 198 µM; procedure, shortened: as §1
RT112/84 [13] = assay: Cytotoxicity against human RT112/84 cells assessed as inhibition of cell viability incubated for 72 hrs by MTS assay; format: functional, cell-based; settings: RT112/84, 72 h; procedure, shortened: as §2
COLO 205 [14] = assay: Cytotoxicity against human COLO 205 cells assessed as inhibition of cell viability incubated for 72 hrs by MTS assay; format: functional, cell-based; settings: COLO 205, 72 h; procedure, shortened: as §2
MIA PaCa-2 [15] = assay: Cytotoxicity against human MIA PaCa-2 cells assessed as inhibition of cell viability incubated for 72 hrs by MTS assay; format: functional, cell-based; settings: MIA PaCa-2, 72 h; procedure, shortened: as §2
RPMI-8226 [16] = assay: Cytotoxicity against human RPMI-8226 cells assessed as inhibition of cell viability incubated for 72 hrs by MTS assay; format: functional, cell-based; settings: RPMI-8226, 72 h; procedure, shortened: as §2
[17] = Prodrug activation assessed as carboxypeptidase Y (unknown origin) mediated (2S)-2-[[[(2R,3S,5R)-[…]-3-hydroxy-tetrahydrofuran-2-yl]methoxy-hydroxy-phosphoryl]amino]propanoic acid formation from intermediate (2S)-2-[[[(2R,3S,5R)-5-(5-fluoro-2,4-dioxo-pyrimidin-1-yl)-3-hydroxy-tetrahydrofuran-2-yl]methoxy-(1-naphthyloxy)phosphinothioyl]amino]propanoic acid at 5 mg measured for 48 hrs by 31P-NMR assay
Procedure, shortened: (§3)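 Thiophosphoramidate (5 mg, about 0.008 mmol) dissolved in 150 µL acetone-d6, with 300 µL TRIZMA buffer pH 7.6 added. Enzymatic conversion followed by 31P-NMR.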

MIA PaCa-2 [18] = assay: Cytotoxicity against human MIA PaCa-2 cells assessed as maximum inhibition of cell viability upto 198 uM incubated for 72 hrs by MTS assay relative to control; format: functional; settings: up to 198 µM; procedure, shortened: as §1
HT-29 [19] = assay: Cytotoxicity against human HT-29 cells assessed as inhibition of cell viability incubated for 72 hrs by MTS assay; format: functional, cell-based; settings: HT-29, 72 h; procedure, shortened: as §2
MDA-MB-231 [20] = assay: Cytotoxicity against human MDA-MB-231 cells assessed as maximum inhibition of cell viability upto 198 uM incubated for 72 hrs by MTS assay relative to control; format: functional; settings: up to 198 µM; procedure, shortened: as §1
MDA-MB-231 [21] = assay: Cytotoxicity against human MDA-MB-231 cells assessed as inhibition of cell viability incubated for 72 hrs by MTS assay; format: functional, cell-based; settings: MDA-MB-231, 72 h; procedure, shortened: as §2
BXPC-3 [22] = assay: Cytotoxicity against human BXPC-3 cells assessed as maximum inhibition of cell viability upto 198 uM incubated for 72 hrs by MTS assay relative to control; format: functional; settings: up to 198 µM; procedure, shortened: as §1
[23] = Cytotoxicity against human T24/83 cells assessed as inhibition of cell viability incubated for 72 hrs by MTS assay; format: functional, cell-based; settings: T24/83, 72 h; procedure, shortened: as §2
A2780 [24] = assay: Cytotoxicity against human A2780 cells assessed as maximum inhibition of cell viability upto 198 uM incubated for 72 hrs by MTS assay relative to control; format: functional; settings: up to 198 µM; procedure, shortened: as §1
A2780 [25] = assay: Cytotoxicity against human A2780 cells assessed as inhibition of cell viability incubated for 72 hrs by MTS assay; format: functional, cell-based; settings: A2780, 72 h; procedure, shortened: as §2
PANC-1 [26] = assay: Cytotoxicity against human PANC-1 cells assessed as inhibition of cell viability incubated for 72 hrs by MTS assay; format: functional, cell-based; settings: PANC-1, 72 h; procedure, shortened: as §2
BXPC-3 [27] = assay: Cytotoxicity against human BXPC-3 cells assessed as inhibition of cell viability incubated for 72 hrs by MTS assay; format: functional, cell-based; settings: BXPC-3, 72 h; procedure, shortened: as §2
PANC-1 [28] = assay: Cytotoxicity against human PANC-1 cells assessed as maximum inhibition of cell viability upto 198 uM incubated for 72 hrs by MTS assay relative to control; format: functional; settings: up to 198 µM; procedure, shortened: as §1
PC-3 [29] = assay: Cytotoxicity against human PC-3 cells assessed as maximum inhibition of cell viability upto 198 uM incubated for 72 hrs by MTS assay relative to control; format: functional; settings: up to 198 µM; procedure, shortened: as §1
[30] = Prodrug activation assessed as carboxypeptidase Y (unknown origin) mediated (2S)-2-[[[(2R,3R,5R)-5-(4-amino-2-oxo-pyrimidin-1-yl)-4,4-difluoro-3-hydroxy-tetrahydrofuran-2-yl]methoxy-hydroxy-phosphoryl]amino]propanoic acid formation from intermediate (2S)-2-[[[(2R,3R,5R)-5-(4-amino-2-oxo-pyrimidin-1-yl)-4,4-difluoro-3-hydroxy-tetrahydrofuran-2-yl]methoxy-phenoxy-phosphinothioyl]amino]propanoic acid at 5 mg measured for 48 hrs by 31P-NMR assay; procedure, shortened: as §3
[31] = Prodrug activation assessed as carboxypeptidase Y (unknown origin) mediated intermediate (2S)-2-[[[(2R,3R,5R)-5-(4-amino-2-oxo-pyrimidin-1-yl)-4,4-difluoro-3-hydroxy-tetrahydrofuran-2-yl]methoxy-phenoxy-phosphinothioyl]amino]propanoic acid formation at 5 mg measured after 5 hrs by 31P-NMR assay; design: species or system Homo sapiens; procedure, shortened: as §3
PC-3 [32] = assay: Cytotoxicity against human PC-3 cells assessed as inhibition of cell viability incubated for 72 hrs by MTS assay; format: functional, cell-based; settings: PC-3, 72 h; procedure, shortened: as §2

Row | Structure (SMILES) | Imax (OVCAR-3 [1]) | Imax (COLO 205 [2]) | IC50 (HepG2 [4]) | Imax (SK-MES-1 [5]) | Imax (RT112/84 [6]) | IC50 (OVCAR-3 [7]) | IC50 (SK-MES-1 [8]) | Imax (HepG2 [9]) | Imax (HT-29 [12]) | IC50 (RT112/84 [13]) | IC50 (COLO 205 [14]) | IC50 (MIA PaCa-2 [15]) | Imax (MIA PaCa-2 [18]) | IC50 (HT-29 [19]) | also measured
1 | C[C@H](NP(=S)(OC[C@H]1O[C@@H](n2cc(F)c(=O)[nH]c2=O)C[C@@H]1O)Oc1cccc2ccccc12)C(=O)OCc1ccccc1 (stereo partly specified) | 100% | 100% | 25.5 µM | 97% | 97% | 21.5 µM | 2.49 µM | 100% | 100% | 2.49 µM | 4 µM | 2.69 µM | 100% | 2.81 µM | IC50 (NCI-H1975 [3]): 100 µM; Imax (NCI-H1975 [10]): 100%; Imax (RPMI-8226 [11]): 100%; IC50 (RPMI-8226 [16]): 6.63 µM; Drug metabolism [17]: Metabolite_Detected
2 | C[C@H](NP(=S)(OC[C@H]1O[C@@H](n2ccc(N)nc2=O)C(F)(F)[C@@H]1O)Oc1ccccc1)C(=O)OCc1ccccc1 (stereo partly specified) | 46% | 97% | 27.1 µM | 94% | 94% | 97.4 µM | 0.92 µM | 98% | 99% | 0.92 µM | 22.3 µM | 3.83 µM | 99% | 11.5 µM | Imax (MDA-MB-231 [20]): 91%; IC50 (MDA-MB-231 [21]): 11.6 µM; Imax (BXPC-3 [22]): 95%; IC50 [23]: 0.32 µM; Imax (A2780 [24]): 100%; IC50 (A2780 [25]): 3.58 µM; IC50 (PANC-1 [26]): 76.4 µM; IC50 (BXPC-3 [27]): 8.16 µM; Imax (PANC-1 [28]): 99%; Imax (PC-3 [29]): 96%; Drug metabolism [30]: Metabolite_Detected; Drug metabolism [31]: Metabolite_Detected; IC50 (PC-3 [32]): 43.9 µM
